Experimental data published in the RNAGym collection of RNA variant scans (doi:10.1126/science.aae0568).
This sample holds only a part of the variants without activity.

B1: tRNA (parent)
chain: GUUCCGUUGGCGUAAUGGUAACGCGUCUCCCUCCUAAGGAGAAGACUGCGGGUUCGAGUCCCGUACGGAACG

Variants of: B1
Assay: yeast fitness relative to wild type (ratio to wild type); higher = fitter; tRNA-Arg(CCU), competitive growth, 37 C, YPD
Outline: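 Start and end populations of a pooled competition were compared by 100-nucleotide paired-end sequencing of gene amplicons. The Saccharomyces cerevisiae strains carried tRNA-Arg(CCU) gene variants at the native genomic locus, synthesised with a 3% per-site mutation rate at 69 sites, and competed in YPD at 37°C for 24 hours in six parallel replicates. Darwinian fitness relative to wild type was based on the change in genotype frequencies. Genotypes required ≥ 100 starting reads, and estimates < 0.5 were set to 0.5.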

Variant	yeast fitness
A15G G67C	0.706
A15G G67A	0.868
A15U C24G G38A	0.551
A15U C22G C62U	≤ 0.5
A15G G23C U28A	≤ 0.5
A15G C49G G63C	0.594
A15U C27U G48C A70U	0.549
A15U C29A A43C G50C	≤ 0.5
A15G G17C C33A C46A G52A G63C	≤ 0.5
A15U C27G	0.531
A15G U64C A69C	0.775
A15G U19C A37U C49U G51A U64A	≤ 0.5
A15U G38C G39A A43C C60G A65C	0.559
A15U G17C C27U C60G	≤ 0.5
A15U A21C C24G C62G	≤ 0.5
A15U C60G C66G	≤ 0.5
A15G G23C G38C G52C G58A	0.507
A15U C24G A42C C55U G68U	≤ 0.5
A15U A45C C46A C66U	≤ 0.5
A15U C55U G56A C66G	0.59
A15U U19C U47C A65G G68C	≤ 0.5

Variant	yeast fitness
A15U U19A A20G A40U A43U	0.542
A15U A36U	≤ 0.5
A15U A36C	≤ 0.5
A15G G44A G50C C60U A70G	≤ 0.5
A15U A21C G23C C55A U64A A65C G67A	≤ 0.5
A15U C22G C31U U32C A57C U64A G68A	≤ 0.5
A15U C22U A70C	≤ 0.5
A15U G18C C24G C46A U64C A69G	0.513
A15U C29A	0.568
A15G C49U A69U	0.8
A15U A21C C24G C29U A42C U59G G67C	≤ 0.5
A15U A21C C24G C29U A42C U59G G67U	≤ 0.5
A15G U32A G38A C49U	≤ 0.5
A15U C49G A70G	0.576
A15U U16A C27G	0.59
A15U C31A C49G A70C	≤ 0.5
A15G U26G C55U A69U A70C	≤ 0.5
A15G U32G U35C A43C	0.585
A15G C33G	0.732
A15U C46G C61A A70U	≤ 0.5
A15U A21C C24G C29U A42C	≤ 0.5

Variant	yeast fitness
A15U C66U	0.738
A15U C66A	0.649
A15U C24G A42C U64C	≤ 0.5
A15U C30G	≤ 0.5
A15U G51A	0.722
A15U G51C	0.555
A15U C24U A37G U54C C66A	≤ 0.5
A15G U19C	0.985
A15G U19G	0.985
A15U A43U C55U C60A	0.69
A15U C31A C60G	≤ 0.5
A15G U19G C66U	0.721
A15U C31G U54G	≤ 0.5
A15U G52A C61G	0.596
A15U A36G C55G	0.565
A15G G23C G38C G52C C66A	≤ 0.5
A15U C31U A36G	0.568
A15G U28C C30U U59A A70C	≤ 0.5
A15U U16A A21C C33G	0.558
A15U C34A	0.707
A15U C34G	≤ 0.5

Variant	yeast fitness
A15G C34U A40U U54C	≤ 0.5
A15G U28C U35A G38A C46G	0.552
A15U C66U A69U	0.566
A15U C27U A36G G56C	≤ 0.5
A15U U16A G18A C60U	≤ 0.5
A15G G50C C60U	≤ 0.5
A15U C62A	0.624
A15U C34G G51A C66U	0.584
A15G U19C A37U C49U G51A C60A	≤ 0.5
A15U G23A C49G	0.583
A15U U19A C24A C34U A40C	≤ 0.5
A15G G58A G63A G68C	≤ 0.5
A15U G56A	0.727
A15U A40U G63A	≤ 0.5
A15U G38C G39A A43C C60G	0.569
A15G C49U C60G	≤ 0.5
A15U C24A C34G G39U G58C	≤ 0.5
A15U G17C A45U C49G A70U	0.528
A15U C33G G50U	0.527
A15U A43U A65C	0.569
A15G G23C A37U A65U	≤ 0.5
